The record followed here is ChEMBL document CHEMBL3621160, “Pseudosaccharin amines as potent and selective KV1.5 blockers” (Bioorg Med Chem Lett, 2015).

Where only a bound is given, the exact number is not on record here.

The nature of data set [1]: Metabolic stability in rat liver microsomes assessed as compound remaining at 3 uM after 10 mins. It counts as ADME. Conditions: read-out: Stability. A digest of the protocol:
(§1)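 Parent compound at 3 µM was incubated 10 min in human, rat or mouse liver microsomes with appropriate co-factors. Read-out is percent of parent remaining.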
In general terms: Microsomes from liver hold many membrane-bound enzymes, among them those of drug oxidation.

Data set [2] can be described thus: Metabolic stability in mouse liver microsomes assessed as compound remaining at 3 uM after 10 mins. It counts as ADME. The note with it: read-out: Stability. A digest of the protocol:
as §1

The nature of data set [3]: Metabolic stability in human liver microsomes assessed as compound remaining at 3 uM after 10 mins. The class given is ADME. The note with it: read-out: Stability. An outline of the steps:
as §1

Data set [4] has as its target T1, Potassium voltage-gated channel subfamily A member 5 (Homo sapiens, UniProt P22460). As to the kind of experiment: Inhibition of human KV1.5 expressed in mouse L929 cells assessed as decrease in ultrarapid potassium current amplitude. The class given is cell-based. An outline of the steps: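 Potassium current block was measured in mouse fibroblast L929 cells expressing human KV1.5. IC50 values are means of 2-4 experiments.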

In the next data set the target is hERG (KCNH2) (Homo sapiens, UniProt Q12809). The data set is described as follows: Inhibition of human ERG at 10 uM relative to control. An outline of the steps:
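Screening panel of over 37 receptors and enzymes relevant to cardiovascular effects or toxicity. Each target was tested at a single concentration of 10 µM, with % activity reported.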

Data set [5] is filed under the species Homo sapiens. As to the kind of experiment: Inhibition of calcium channel (unknown origin) at 10 uM relative to control. An outline of the steps:
(§2)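 Calcium (ICa) and sodium (INa) currents were measured as percent inhibition at a single concentration of 10 µM. Values are means of 2-4 experiments.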

For data set [6], the species on record is Homo sapiens. As to the kind of experiment: Inhibition of sodium channel (unknown origin) at 10 uM relative to control. An outline of the steps: as §2
Data set [7] in a line: AUC in rat at 3.6 mg/kg, po. It counts as ADME, organism-based. The note with it: in vivo. A digest of the protocol:
(§3)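 Rats, 3 animals per compound; values are means. Intravenous arm: intra-arterial infusion over 10 min. Oral arm: dosing by gavage. Both routes used a vehicle of 40% PEG 400, 40% water and 20% ethanol. Parameters were derived from plasma concentrations across the infusion and oral arms.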

Data set [8] relates to Rattus norvegicus. The data set is described as follows: Induction of QT interval prolongation in rat at 3 mg/kg, iv administered as infusion for 5 mins by ECG analysis. It counts as functional. A digest of the protocol:
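Rats were dosed at 3 mg/Kg. Block of IKur was read as the percent change in the ECG QT interval; mean blood pressure and plasma concentration were recorded alongside. Values are means of 2-4 experiments.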

For data set [9], the species on record is Oryctolagus cuniculus. The data set is described as follows: Toxicity in rabbit assessed as effect on ventricular effective refractory period. The note with it: in vivo. It counts as organism-based, Cardiac ventricle. An outline of the steps: (§4)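 Rabbits were dosed at 0.3, 1.0 and 3.0 mg/Kg. Effective refractory period was measured in atrium and ventricle, and blood pressure was recorded. The plasma concentration giving 20% atrial ERP prolongation (EC20) was calculated.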

A short description of data set [10]: Clearance in rat at 1.6 mg/kg administered as intra-arterial infusion for 10 mins and 3.6 mg/kg, po. Conditions: in vivo. It counts as ADME, organism-based. An outline of the steps:
as §3

Data set [11] is described as follows: Cmax in rabbit at 0.3 to 3 mg/kg. The class given is ADME, organism-based, Oryctolagus cuniculus. Conditions: in vivo. An outline of the steps:
as §4

Data set [12] in a line: Half life in rat at 1.6 mg/kg administered as intra-arterial infusion for 10 mins and 3.6 mg/kg, po. The class given is ADME, organism-based. The note with it: in vivo. A digest of the protocol:
as §3

The nature of data set [13]: Volume of distribution at steady state in rat at 1.6 mg/kg administered as intra-arterial infusion for 10 mins and 3.6 mg/kg, po. The class given is ADME, organism-based. The note with it: in vivo, read-out: Vdss. A digest of the protocol:
as §3

The species entered for data set [14] is Oryctolagus cuniculus. The data set is described as follows: Induction of […] effective refractory period prolongation in rabbit. The class given is functional. A digest of the protocol:
as §4

Data set [15] is described as follows: Cmax in rat at 1.6 mg/kg administered as intra-arterial infusion for 10 mins and 3.6 mg/kg, po. The class given is ADME, organism-based. Also noted: route oral. The note with it: in vivo. A digest of the protocol:
as §3

Data set [16] concerns Oryctolagus cuniculus. As to the kind of experiment: Toxicity in rabbit assessed as increase in blood pressure at 0.3 to 3 mg/kg. It counts as organism-based. Conditions: in vivo. A digest of the protocol:
as §4

A short description of data set [17]: Oral bioavailability in rat at 3.6 mg/kg. The class given is ADME, organism-based. Conditions: in vivo. A digest of the protocol: as §3
Data set [18] can be described thus: Plasma concentration in rat at 3 mg/kg, iv administered as infusion for 5 mins. It counts as ADME, organism-based. An outline of the steps:
(§5)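 Rats were dosed at 3 mg/Kg. QT interval on ECG, mean blood pressure (% change) and plasma concentration were measured. Values are means of 2-4 experiments.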

Data set [19] has as its system Rattus norvegicus. As to the kind of experiment: Toxicity in rat assessed as increase in blood pressure at 3 mg/kg, iv administered as infusion for 5 mins. The class given is organism-based. The note with it: in vivo. A digest of the protocol: as §5
The target in data set [20] is T1, Potassium voltage-gated channel subfamily A member 5. As to the kind of experiment: Inhibition of human KV1.5 expressed in mouse L929 cells assessed as decrease in ultrarapid potassium current amplitude relative to control. It counts as cell-based. Also noted: concentration or dose not given beside the values. Conditions: concentration not given here. A digest of the protocol: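 Potassium current block in mouse fibroblast L929 cells expressing human Kv1.5. IC50 values are means of 2-4 experiments.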

T1 sequence (P22460 whole entry): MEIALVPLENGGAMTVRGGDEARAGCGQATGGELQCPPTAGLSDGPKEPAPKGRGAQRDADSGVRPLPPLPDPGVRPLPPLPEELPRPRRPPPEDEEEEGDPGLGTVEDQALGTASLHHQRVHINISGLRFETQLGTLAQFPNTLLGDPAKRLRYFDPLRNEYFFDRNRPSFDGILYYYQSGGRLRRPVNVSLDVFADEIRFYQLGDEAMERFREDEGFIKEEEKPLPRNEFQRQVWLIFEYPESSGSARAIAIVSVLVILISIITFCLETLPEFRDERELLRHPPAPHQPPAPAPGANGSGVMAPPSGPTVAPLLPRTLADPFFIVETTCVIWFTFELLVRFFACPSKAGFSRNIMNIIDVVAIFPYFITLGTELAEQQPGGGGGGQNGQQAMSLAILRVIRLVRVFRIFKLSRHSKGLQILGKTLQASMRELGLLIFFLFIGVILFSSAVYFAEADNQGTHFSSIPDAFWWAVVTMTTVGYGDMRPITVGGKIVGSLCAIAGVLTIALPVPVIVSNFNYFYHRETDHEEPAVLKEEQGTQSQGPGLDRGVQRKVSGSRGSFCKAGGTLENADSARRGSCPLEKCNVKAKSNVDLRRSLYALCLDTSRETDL
Sequence of hERG (KCNH2) (Q12809 whole entry): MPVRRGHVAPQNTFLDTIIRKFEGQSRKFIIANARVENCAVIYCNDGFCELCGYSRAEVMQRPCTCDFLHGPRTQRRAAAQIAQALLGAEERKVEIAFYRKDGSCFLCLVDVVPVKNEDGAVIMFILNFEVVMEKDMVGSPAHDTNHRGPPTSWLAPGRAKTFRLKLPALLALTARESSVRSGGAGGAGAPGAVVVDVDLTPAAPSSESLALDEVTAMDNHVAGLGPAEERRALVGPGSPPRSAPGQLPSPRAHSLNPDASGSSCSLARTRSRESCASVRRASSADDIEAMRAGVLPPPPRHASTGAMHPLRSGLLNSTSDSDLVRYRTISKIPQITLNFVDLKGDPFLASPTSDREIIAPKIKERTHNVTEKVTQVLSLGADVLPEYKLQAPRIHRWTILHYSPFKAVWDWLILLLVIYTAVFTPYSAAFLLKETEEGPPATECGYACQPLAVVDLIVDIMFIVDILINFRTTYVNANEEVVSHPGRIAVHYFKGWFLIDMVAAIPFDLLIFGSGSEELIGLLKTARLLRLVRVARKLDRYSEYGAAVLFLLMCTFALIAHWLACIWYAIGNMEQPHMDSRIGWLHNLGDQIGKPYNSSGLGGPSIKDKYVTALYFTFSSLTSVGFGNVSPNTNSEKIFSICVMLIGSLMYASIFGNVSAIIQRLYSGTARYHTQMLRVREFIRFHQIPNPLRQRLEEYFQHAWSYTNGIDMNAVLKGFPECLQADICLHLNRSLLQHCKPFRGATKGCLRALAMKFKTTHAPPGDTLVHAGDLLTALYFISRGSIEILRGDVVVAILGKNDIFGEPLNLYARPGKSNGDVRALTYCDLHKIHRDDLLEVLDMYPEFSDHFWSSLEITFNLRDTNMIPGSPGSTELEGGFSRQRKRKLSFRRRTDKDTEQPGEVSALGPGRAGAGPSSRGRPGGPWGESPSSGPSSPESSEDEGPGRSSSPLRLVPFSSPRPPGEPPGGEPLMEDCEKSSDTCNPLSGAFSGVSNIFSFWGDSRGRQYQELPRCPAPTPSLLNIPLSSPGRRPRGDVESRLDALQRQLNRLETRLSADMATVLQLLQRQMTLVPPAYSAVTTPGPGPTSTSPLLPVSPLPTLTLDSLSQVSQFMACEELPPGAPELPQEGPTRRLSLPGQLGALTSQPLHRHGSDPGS

As for `COc1cccc2c1C(NC[C@]1(c3ccccc3)CC[C@H](n3cnnn3)CC1)=NS2(=O)=O`, the remaining at 10 min, 3 µM amounted to 19% in data set [1], 56% in [2] and 56% in data set [3]. In addition, the IC50 (commonly the point on the concentration scale where inhibition reaches its midpoint) in data set [4] was determined as 32 nM.
`CCS(=O)(=O)N[C@H]1CC[C@](CNC2=NS(=O)(=O)c3cccc(OC)c32)(c2ccccc2)CC1`: the figures for the remaining at 10 min, 3 µM in data set [1], in data set [2] and in data set [3] were 67%, 30% and 75%, respectively. 10 µM produced 59% inhibition against hERG (KCNH2). Moreover, the inhibition – broadly, how much of the control response was suppressed – in the data set filed under Homo sapiens [5] was 14%; in the data set filed under Homo sapiens [6], 7%. The IC50 in data set [4] came to 60 nM.
Turning to `COc1cccc2c1C(NC[C@]1(c3ccccc3)CC[C@H](OC(=O)Nc3nnc(C4CC4)s3)CC1)=NS2(=O)=O`, the AUC (commonly the area under the concentration-time curve, a measure of exposure) in data set [7] came to 0.2 µM·h. Also, the Activity is given as 23% in the data set with Rattus norvegicus [8], “Non-toxic” in the data set filed under Oryctolagus cuniculus [9], 6% with Oryctolagus cuniculus [16] and 19% in the data set on Rattus norvegicus [19]. The remaining at 10 min, 3 µM in data set [1] came out at 70%; in [2], 66%; in data set [3], 75%. On hERG (KCNH2), this molecule showed an inhibition at 10 µM of 17%. This molecule gave a clearance in data set [10] of 6.8 mL/min/kg. The Cmax (as a rule, the maximum level reached in the sampled fluid or tissue) in [11] turned out to be 23 µM; in data set [15], 0.011 µM. In addition, the half-life (in general, the time needed for the level to fall by half in the phase considered) in data set [12] was 2.3 h. For the same molecule, the Vd in [13] was 0.9 L/kg. The inhibition in the data set filed under Homo sapiens [5] turned out to be 8%; in the data set filed under Homo sapiens [6], 21%. Also, the EC20 (in general, the concentration needed for an effect of 20%) in the data set listed under Oryctolagus cuniculus [14] came to 23000 nM. The bioavailability (as a rule, dose-corrected exposure relative to a reference, in per cent) in [17] was 1%. Further, in data set [4], the IC50 is 92 nM. The concentration at 5 min in [18] amounted to 72 µM.
`COc1cccc2c1C(NC[C@]1(c3ccccc3)CC[C@H](OC(=O)NC3CC3)CC1)=NS2(=O)=O`: the figures for the remaining at 10 min, 3 µM in [1], in data set [2] and in [3] were 5%, less than 1% and 9%, respectively. In addition, in data set [4], the IC50 was found to be 170 nM.
For `CCOP(=O)(NC(=O)O[C@H]1CC[C@](CNC2=NS(=O)(=O)c3cccc(OC)c32)(c2ccccc2)CC1)OCC`, the inhibition in data set [20] worked out at 13%. Moreover, the IC50 in [4] is more than 10000 nM.
Turning to `COc1cccc2c1C(NC[C@]1(c3ccccc3)CC[C@H](OC(=O)Nc3ccc(N(C)C)cc3)CC1)=NS2(=O)=O`, the remaining at 10 min, 3 µM was less than 1% in data set [1], less than 1% in [2] and 2% in [3]. In data set [4], the IC50 was 30 nM.
In the case of `COc1cccc2c1C(NC[C@]1(c3ccccc3)CC[C@H](NC(=O)OCC(F)(F)F)CC1)=NS2(=O)=O`, the remaining at 10 min, 3 µM in data set [1] amounted to 57%; in data set [2], 48%; in data set [3], 95%. 10 µM produced 47% inhibition against hERG (KCNH2). Also, the inhibition in the data set filed under Homo sapiens [5] was determined as 51%; in the data set filed under Homo sapiens [6], 23%. Moreover, the IC50 in data set [4] worked out at 28 nM.
`COc1cccc2c1C(NC[C@]1(c3ccccc3)CC[C@H](NS(N)(=O)=O)CC1)=NS2(=O)=O`: in data set [20], the inhibition was 18%. Further, the IC50 in [4] is more than 10000 nM.
In the case of `COc1cccc2c1C(NC[C@]1(c3ccccc3)CC[C@H](OC(=O)NCCO)CC1)=NS2(=O)=O`, the inhibition in data set [20] was determined as 27%. Moreover, the IC50 in data set [4] is more than 10000 nM.
`COc1cccc2c1C(NC[C@]1(c3ccccc3)CC[C@@H](O)CC1)=NS2(=O)=O`: the remaining at 10 min, 3 µM in [1] amounted to 73%; in data set [2], 73%; in [3] it was 98%. Moreover, in data set [20], the inhibition amounted to 14%. Also, in data set [4], the IC50 was more than 300 nM.
For the molecule `CCNC(=O)O[C@H]1CC[C@](CNC2=NS(=O)(=O)c3cccc(OC)c32)(c2ccccc2)CC1`, the remaining at 10 min, 3 µM in [1] was less than 1%; in data set [2] it was less than 1%; in data set [3], 2%. Besides, in data set [4], the IC50 stood at 65 nM.
As to `CCN(CC)S(=O)(=O)N[C@H]1CC[C@](CNC2=NS(=O)(=O)c3cccc(OC)c32)(c2ccccc2)CC1`, the remaining at 10 min, 3 µM in data set [1], in [2] and in data set [3] was less than 1% each time. Further, the IC50 in data set [4] amounted to 52 nM.
`COc1cccc2c1C(NC[C@]1(c3ccccc3)CC[C@H](OC(=O)NCCC(F)(F)F)CC1)=NS2(=O)=O`: the remaining at 10 min, 3 µM was less than 1% in [1], 3% in data set [2] and less than 1% in data set [3]. In addition, the IC50 in data set [4] worked out at 89 nM.
For the molecule `COc1cccc2c1C(NC[C@]1(c3ccccc3)CC[C@H](OC(=O)NS(=O)(=O)c3ccccc3)CC1)=NS2(=O)=O`, in data set [20], the inhibition was determined as 1%. Besides, the IC50 in [4] was more than 10000 nM.
In the case of `CCOC(=O)N[C@H]1CC[C@](CNC2=NS(=O)(=O)c3cccc(OC)c32)(c2ccccc2)CC1`, the remaining at 10 min, 3 µM in [1] was found to be 19%; in [3] it was 55%. Moreover, the IC50 in [4] was determined as 55 nM.
Consider `COc1cccc2c1C(NC[C@]1(c3ccccc3)CC[C@H](N)CC1)=NS2(=O)=O`, for which the inhibition in data set [20] was 5%. Further, in [4], the IC50 was more than 10000 nM.
`COc1cccc2onc(NCC(C)(C)c3ccccc3)c12`: the remaining at 10 min, 3 µM came out at 13% in [1], 11% in data set [2] and 7% in data set [3].
On to `COc1cccc2c1C(NC[C@]1(c3ccccc3)CC[C@H](OC(=O)N(C)CCN(C)C)CC1)=NS2(=O)=O`, for which the inhibition in data set [20] was 4%. In addition, in data set [4], the IC50 is more than 10000 nM.
As for `COc1cccc2c1C(NCC(C)(C)c1ccccc1)=NC2=O`, the remaining at 10 min, 3 µM in [1] was 43%; in [3], 99%. Further, in [4], the IC50 is 34 nM.
For the molecule `CCNC(=O)N[C@H]1CC[C@](CNC2=NS(=O)(=O)c3cccc(OC)c32)(c2ccccc2)CC1`, the inhibition in [20] was 20%. The IC50 in [4] was more than 10000 nM.
As to `COc1cccc2c1C(NC[C@]1(c3ccccc3)CC[C@H](Nc3ncccn3)CC1)=NS2(=O)=O`, the remaining at 10 min, 3 µM is less than 1% in data set [1], less than 1% in data set [2] and 6% in data set [3]. The IC50 in [4] was 47 nM.
On to `COc1cccc2snc(NCC(C)(C)c3ccccc3)c12`, for which, in data set [3], the remaining at 10 min, 3 µM worked out at 13%. Also, the IC50 in data set [4] came to 24 nM.
